Test results: ChEMBL document CHEMBL4017489, “Design, Synthesis, and Evaluation of New Selective NM23-H2 Binders as c-MYC Transcription Inhibitors via Disruption of the NM23-H2/G-Quadruplex Interaction” (J Med Chem, 2017)
Activity calls are given as the source filed them. No cut-off for these calls is given here.

Legend:
[1] = system: SiHa; experiment: Antitumor activity against human SiHa cells xenografted in BALB/C nude mouse assessed as tumor growth inhibition at 2.5 mg/kg, ip administered daily after 3 weeks relative to control; format: functional; conditions: 504 h, read-out: TGI
[2] = system: SiHa; experiment: Anticlonogenic activity against human SiHa cells up to 0.5 uM after 14 days by crystal violet staining based assay; format: functional, cell-based
Method in brief: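 Colony formation: SiHa cells and primary cultured mouse mesangial cells exposed to 0.5, 0.25, 0.125, 0.0625 and 0.03125 μM for 14 days, DMSO as negative control; three repeats.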

[3] = system: SiHa; experiment: Induction of apoptosis in human SiHa cells assessed as late apoptotic cells at 1 uM after 48 hrs by Annexin V-FITC/propidium iodide based flow cytometric analysis (reference value: 0.7 %); format: functional

Q: What does the source list for `CN(C)CCCNc1cc2nc3n(c(=O)c2cc1F)CC/C3=C\c1ccc(OCc2ccccc2)cc1O`?
A: inhibition in vivo at 2.5 mg/kg [1]: 48%; Activity [2]: Active; Activity [3]: 10.6%
